{"data": "Measured values gathered from unrelated publications", "target": "Mitogen-activated protein kinase kinase kinase kinase 2 (MAP4K2, Homo sapiens, UniProt Q12851)", "Sequence (Q12851 1-820, as in one of the studies)": "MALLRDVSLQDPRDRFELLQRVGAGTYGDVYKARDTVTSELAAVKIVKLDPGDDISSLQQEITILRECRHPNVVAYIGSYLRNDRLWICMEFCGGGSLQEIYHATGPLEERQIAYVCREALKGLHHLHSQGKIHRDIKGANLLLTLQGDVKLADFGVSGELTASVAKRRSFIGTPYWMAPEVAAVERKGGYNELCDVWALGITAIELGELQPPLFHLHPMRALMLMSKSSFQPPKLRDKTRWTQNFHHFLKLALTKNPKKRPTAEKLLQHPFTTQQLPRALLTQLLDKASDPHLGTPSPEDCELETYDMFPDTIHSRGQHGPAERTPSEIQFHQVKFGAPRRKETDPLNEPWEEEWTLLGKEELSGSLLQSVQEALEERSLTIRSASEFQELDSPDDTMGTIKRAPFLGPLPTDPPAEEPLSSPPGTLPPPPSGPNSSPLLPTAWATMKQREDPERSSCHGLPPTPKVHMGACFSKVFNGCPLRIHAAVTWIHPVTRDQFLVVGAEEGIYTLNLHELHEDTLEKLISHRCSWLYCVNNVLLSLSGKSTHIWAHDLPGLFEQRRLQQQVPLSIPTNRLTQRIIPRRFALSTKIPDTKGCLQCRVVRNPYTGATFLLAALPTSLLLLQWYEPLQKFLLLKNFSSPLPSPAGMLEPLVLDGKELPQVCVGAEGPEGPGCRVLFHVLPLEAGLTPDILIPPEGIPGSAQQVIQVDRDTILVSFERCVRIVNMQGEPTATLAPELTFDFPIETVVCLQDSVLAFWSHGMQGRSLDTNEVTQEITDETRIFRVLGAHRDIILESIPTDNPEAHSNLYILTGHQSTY", "note": "Lines come from different studies, so protocols differ."}
{"Structure (SMILES)": "C[C@H](c1cccc(C#N)c1)n1cc(Cl)cc(C(N)=O)c1=N", "observed": "cell-free assay", "method": "competition with immobilised ligand", "tested at": "1 µM", "remaining binding [%]": 99}
{"Structure (SMILES)": "CN(C)c1nccc(-c2cnn3ncccc23)n1", "observed": "binding", "tested at": "1 µM", "remaining binding [%]": 100}
{"Structure (SMILES)": "O=C(N1CCS(=O)(=O)CC1)N1C[C@H](c2ccc(OC(F)(F)F)cc2)C[C@H](c2nc(C3CC3)no2)C1", "observed": "cell-free assay", "method": "competition with immobilised ligand", "tested at": "1 µM", "remaining binding [%]": 94}
{"Structure (SMILES)": "F[C@@H]1CCN(c2nccc(-c3cnn4ncccc34)n2)C1", "observed": "binding", "tested at": "1 µM", "remaining binding [%]": 100}
{"Structure (SMILES)": "O=C(Nc1cnc(Oc2ccc(F)cc2)nc1)N1CCc2ncccc2[C@@H]1c1ccc(F)cc1", "observed": "cell-free assay", "method": "competition with immobilised ligand", "tested at": "1 µM", "remaining binding [%]": 100}
{"Structure (SMILES)": "O=C(NCC1CCOCC1)c1n[nH]cc1NC(=O)c1c(F)cccc1F", "observed": "binding", "method": "competition with immobilised ligand", "tested at": "1 µM", "remaining binding [%]": 100}
{"Structure (SMILES)": "CC1CCCN1c1nccc(-c2cnn3ncccc23)n1 (stereo not shown)", "observed": "binding", "tested at": "1 µM", "remaining binding [%]": 100}
{"Structure (SMILES)": "O=C(O)c1cc(-c2ccc(C3CCNCC3)cc2)c2ccc(-c3ccc(C(F)(F)F)cc3)cc2c1", "observed": "cell-free assay", "method": "competition with immobilised ligand", "tested at": "1 µM", "remaining binding [%]": 100}
{"Structure (SMILES)": "O=C(NCCCN1CCOCC1)c1ccc(Nc2nccc(-c3cc4ccccc4s3)n2)cc1", "observed": "binding", "method": "competition with immobilised ligand", "tested at": "1 µM", "remaining binding [%]": 73}
{"Structure (SMILES)": "CC(=O)C1=C(C)N(c2cccc(C(F)(F)F)c2)C(=O)N[C@@H]1c1ccc(C#N)nc1", "observed": "cell-free assay", "method": "competition with immobilised ligand", "tested at": "1 µM", "remaining binding [%]": 100}
{"Structure (SMILES)": "O=C(c1ccc(Nc2ncc(Cl)c(-c3ccc(Cl)s3)n2)cc1)N1CCC(N2CCCC2)CC1", "observed": "binding", "method": "competition with immobilised ligand", "tested at": "1 µM", "remaining binding [%]": 15}
{"Structure (SMILES)": "Nc1ncc2c(n1)-c1c([nH]c3ccc(C#CC4CC4)cc13)CCCC2", "observed": "binding", "method": "competition with immobilised ligand", "tested at": "1 µM", "remaining binding [%]": 84}
{"Structure (SMILES)": "O=C(c1ccc(Nc2ncc(Cl)c(-c3cc4ccccc4s3)n2)cc1)N1CCC(N2CCCC2)CC1", "observed": "binding", "method": "competition with immobilised ligand", "tested at": "1 µM", "remaining binding [%]": 36}
{"Structure (SMILES)": "FC(F)(F)Oc1cccc(-c2cnc3ccc(-c4ccncc4)nn23)c1", "observed": "cell-free assay", "method": "competition with immobilised ligand", "tested at": "5 µM", "remaining binding [%]": 17}
{"Structure (SMILES)": "C[C@@H]1CCN(c2nccc(-c3cnn4ncccc34)n2)C1", "observed": "binding", "tested at": "1 µM", "remaining binding [%]": 70}
{"Structure (SMILES)": "COc1cnc(Nc2cccc(S(N)(=O)=O)c2)nc1N1CCN(c2ccccc2)CC1", "observed": "binding", "method": "competition with immobilised ligand", "tested at": "1 µM", "remaining binding [%]": 78}
{"Structure (SMILES)": "COc1ccnn2ncc(-c3ccnc(N(C)C)n3)c12", "observed": "binding", "tested at": "1 µM", "remaining binding [%]": 73}
{"Structure (SMILES)": "CNC(=O)Nc1ccc2c(c1)CC[C@@]21OC(=O)N(CC(=O)N(Cc2ccc(F)cc2)[C@@H](C)C(F)(F)F)C1=O", "observed": "cell-free assay", "method": "competition with immobilised ligand", "tested at": "1 µM", "remaining binding [%]": 76}
{"Structure (SMILES)": "CN(C)c1ncc(F)c(-c2cnn3ncccc23)n1", "observed": "binding", "tested at": "1 µM", "remaining binding [%]": 82}
{"Structure (SMILES)": "COc1ncc2cc3ccccc3nc2c1C#N", "observed": "cell-free assay", "method": "competition with immobilised ligand", "tested at": "5 µM", "remaining binding [%]": 84}
{"Structure (SMILES)": "CN(C(=O)c1ccccc1)c1cc(N(C)c2ccc3c(c2)CCc2ccc(C(=O)NCCN4CCOCC4)cc2C3=O)ccc1F", "observed": "cell-free assay", "method": "competition with immobilised ligand", "tested at": "1 µM", "remaining binding [%]": 97}
{"Structure (SMILES)": "CN(C)c1nccc(-c2cnc3ncccn23)n1", "observed": "binding", "tested at": "1 µM", "remaining binding [%]": 54}
